# Screens deposited in PubChem BioAssay by several laboratories.
# Compounds with a hit are over-represented: about 3.7% of the library has one in this group of screens.
# Dynein transport – dynein cargo transport inhibition | 3617.4 mouse cells, GR-EGFP nuclear translocation imaging; test concentration mostly 20 µM; stimulated with dexamethasone, 1 µM; stronger effect = lower value | z-score, hits read low | 0.47% of 220,000 active | AID 1381;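 active = plate z-score of nuclear minus cytoplasmic receptor signal below a set negative limit, without overly bright fluorescence or cell loss, cut at about -3.5 in these data, passing the limit was not always enough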;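 also: z-score of nuclear minus cytoplasmic ring GR-EGFP intensity difference per well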
#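 Buffer or medium: tet-free, stripped-serum medium; Also added: dexamethasone, 1.0 µM final; Technique: high-content fluorescence imaging after fixation; Times: 48 h induction, 1 h compound, 30 min dex at 37 °C; Read-out: per-cell GR-EGFP intensity, nucleus versus surrounding cytoplasmic ring, well-averaged.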
# Mdm2 ligase inh – inhibitors of human Mdm2 E3 ubiquitin ligase. Q00987. 0.11% of 210,000 active. cell-based MDM2 ubiquitination luciferase reporter, 2 h; 0 = plate control, 100 = twice control, blank-subtracted. AID 1230. signal enhancement, % at 5 µM;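 active = signal enhancement of 30% or more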;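 also: luminescence tracks abundance of the self-degrading MDM2-luciferase fusion protein; higher signal means inhibition of MDM2 E3 ligase activity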
# Target sequence (Q00987 whole entry, looked up, the tested form may be a part): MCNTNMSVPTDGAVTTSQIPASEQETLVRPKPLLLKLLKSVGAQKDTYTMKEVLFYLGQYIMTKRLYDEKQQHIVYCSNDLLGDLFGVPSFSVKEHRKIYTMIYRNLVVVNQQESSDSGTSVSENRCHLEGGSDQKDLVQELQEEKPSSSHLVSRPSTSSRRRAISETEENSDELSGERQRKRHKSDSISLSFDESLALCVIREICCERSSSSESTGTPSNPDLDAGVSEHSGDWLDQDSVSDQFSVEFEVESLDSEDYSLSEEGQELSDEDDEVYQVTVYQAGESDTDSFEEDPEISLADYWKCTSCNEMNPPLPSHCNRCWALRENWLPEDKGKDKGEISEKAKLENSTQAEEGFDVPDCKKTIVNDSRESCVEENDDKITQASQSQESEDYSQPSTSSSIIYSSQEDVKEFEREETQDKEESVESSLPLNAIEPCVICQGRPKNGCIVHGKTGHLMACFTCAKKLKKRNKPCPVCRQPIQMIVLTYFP
#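 Assay system: mammalian cells stably expressing self-ubiquitinating, self-degrading MDM2 E3–luciferase fusion. Quantity: 2000 cells in each well. Medium: DMEM culture medium. Compound dosing: single-point 5 µM. Timing: cell settling 4 h, compound treatment 2 h, both 37 °C. Technique: luciferase luminescence. Read-out basis: percent signal gain over controls, blank-subtracted. Benchmarks: plate controls and plate blanks.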
# B2AR ag – activates human beta-2 adrenergic receptor causing internalization. AID 504454. 0.43% of 340,000 active. P07550. response, % (no concentration beside the values). Am2.2-beta2AR cells, FAP receptor internalization, flow cytometry;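 active = response above a set limit, near 3 SD of response in nonfluorescent compounds, cut at about 42% in these data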
# XBP1 UPR activ – activators of adaptive arm of unfolded protein response (XBP1). CHO-XBP1 luciferase reporter, IRE1-XBP1 UPR activation, luminescence; percent of tunicamycin response, DMSO as zero. activation, % at 20 µM. 0.33% of 330,000 active. AID 463104;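 active = versus positive control, 20 µM dose yields 30% or more activation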
#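 Material: IRE1-XBP1 luciferase reporter CHO line / Quantity: one thousand reporter cells per well / Buffer or medium: F12 with 10% serum / Compound: 20 µM single concentration, DMSO 1% / Times: 6 h treatment, 37 °C / Detection: Steady-Glo luciferase glow luminescence, 10 min after reagent addition / Benchmarks: tunicamycin high, DMSO low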
# CHOP UPR activ – apoptotic UPR (CHOP) activation; CHO-CHOP luciferase reporter, luminescence; percent of tunicamycin response over DMSO baseline; activation, % at 10 µM; 0.34% of 330,000 active; AID 449763;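 active = at 10 µM dose, activation of 40% or more, normalized to positive control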
#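 Assay system: CHO cells with stable CHOP pathway luciferase reporter; Buffer or medium: F12 plus 10% serum; Times: 16-18 h cell attachment, then 6 h compound exposure, 37 °C; Signal: luciferase luminescence; Read-out basis: percent activation relative to tunicamycin control; Control set: tunicamycin high control, DMSO low control.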
# Mdm2 MdmX PPI – human Mdm2/MdmX binding inhibition | O15151+Q00987 | SaOS-2 split-luciferase Mdm2/MdmX complementation, luminescence | inhibition, % at 8 µM | 3% of 330,000 active | AID 485346;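 active = inhibition of at least 50% at 8 µM in the primary screen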
# Mdm2 MdmX conf – human Mdm2/MdmX binding inhibition, confirmed; luminescent assay; shares compounds with Mdm2 MdmX PPI; inhibition, % at 8 µM; 55% of 10,000 active; AID 489028; in the data active = inhibition above about 40%
# FLuc counter – full-length luciferase inhibition in Mdm2/MdmX counter-screen. shares compounds with Mdm2 MdmX PPI. SaOS-2 full-length luciferase counterscreen, luminescence. inhibition, % at 8 µM. 77% of 6,200 active. AID 504607;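 active = mean inhibition at 8 µM reaching about 37%, which flags the compound as non-specific, limit read from the data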;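 also: p53-null SaOS-2 cells with luciferase driven by a doxycycline-inducible promoter; compound on cells about two nights before reading with doxycycline added after day one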
# Hits are given with their value; 0 = inactive; - = no result given.
SMILES,Dynein transport,Mdm2 ligase inh,B2AR ag,XBP1 UPR activ,CHOP UPR activ,Mdm2 MdmX PPI,Mdm2 MdmX conf,FLuc counter
COC(=O)[C@H]1[C@H]2C[C@@H]3c4[nH]c5cc(OC)ccc5c4CCN3C[C@H]2C[C@@H](OC(=O)c2ccc(N)cc2)[C@@H]1OC,0,-,0,0,0,0,-,-
CNC[C@H](CC1CCCCC1)NC[C@H](CO)NCCc1cccc(C(F)(F)F)c1,-,-,0,0,0,99,97,58
CC(C)(C)c1nnc(N/N=C/c2ccccc2)n(N)c1=O,0,0,0,0,0,0,-,-
COc1ccc(C(=O)O/N=C(\N)Cc2cccs2)cc1OC,-,-,0,0,0,86,51,68
Cc1ccc2[nH]c(C)c(/C=C/c3cc[n+](C)cc3)c2c1,-,-,0,0,0,74,67,54
CC(=O)c1ccc(NC(=O)Nc2ccc([N+](=O)[O-])cc2)cc1,0,-,0,0,0,0,-,-
CCOC(=O)N1CCN(C(=O)CSc2nc(=O)n3ccc(C)cc3n2)CC1,-,-,0,0,0,0,-,-
Cc1cccc(C(=O)N2CCNC(=O)C2CC(=O)Nc2cccc(Cl)c2)c1 (centres undefined),-,-,0,0,0,0,-,-
CC(=O)Nc1nnc(SCC(=O)Nc2ccc(N3CCOCC3)c(Cl)c2)s1,0,-,0,0,0,59,0,-
COc1ccc2oc(=Nc3ccccc3)c(-c3nc4ccccc4[nH]3)cc2c1,0,0,0,0,0,88,0,-
C/C(=N\NC(=O)Cc1ccc(Cl)cc1)c1ccccc1O,-,-,0,0,0,57,44,43
COc1ccc(C2=Nn3c(nnc3C3CCCCC3)SC2)cc1OC,0,0,0,0,0,0,-,-
Cc1cc(C)c(OCCCCNCc2ccccc2)c(Cl)c1,0,0,0,0,0,51.4,40.2,67.9
O=C(Nc1c2c(nn1-c1ccc([N+](=O)[O-])cc1)CS(=O)(=O)C2)c1ccco1,-,-,0,0,0,0,-,-
N#CC1=C(N)Oc2cc(O)ccc2C1c1ccc(Br)s1 (centres undefined),-,-,0,0,0,0,-,-
Cc1ccc(-c2csc3ncnc(SCC(=O)c4ccc5c(c4)OCCO5)c23)cc1,0,0,0,0,0,0,-,-
Cc1onc(C(=O)N2CCC(Cc3ccccc3)CC2)c1[N+](=O)[O-],-,-,0,0,0,82.1,0,-
CC1CCN(CC(=O)Nc2ccc(S(=O)(=O)N3C(C)CCCC3C)cc2)CC1 (centres undefined),-,-,0,0,0,0,-,-
O=C(CCN1C(=O)/C(=C/c2ccccc2)SC1=S)N1CCCCCC1,-,-,0,0,0,95,77,52
COc1ccc(C(=O)N/N=C/c2ccc3cccc(OCc4ccccc4)c3n2)cc1,0,0,0,0,0,59.3,0,-
Cc1cccc(C)c1NC(=O)CNC(=O)CNC(=O)c1ccc2c(c1)OCO2,-,-,0,0,0,0,-,-
CC1CCN(CCc2nc3cc(NC(=O)COc4ccc(Cl)cc4)ccc3n2C)CC1,-,-,0,0,0,57.3,0,-
CCOc1cc(-c2cc(-c3ccccc3)nc(N)c2C#N)ccc1O,0,0,0,0,0,76,61,95
COc1ccc(Cc2[nH]n3c(=O)cc(C(C)C)nc3c2-c2ccccc2)cc1,0,0,0,0,0,62,62,40
COc1ccc(NC(=O)C(=O)NCC2CCCN2S(=O)(=O)c2cc(C)ccc2C)cc1 (centres undefined),-,-,0,0,0,59.9,74.2,47.6
SMILES,Dynein transport,Mdm2 ligase inh,B2AR ag,XBP1 UPR activ,CHOP UPR activ,Mdm2 MdmX PPI,Mdm2 MdmX conf,FLuc counter
CCOc1cc(S(=O)(=O)N2CC=C(c3ccc(F)cc3)CC2)c(OCC)cc1-n1cnnn1,0,0,0,0,0,53,53,82
Cc1oc(S(=O)(=O)N2CCCCC2)cc1NC(=O)Nc1ccc(Cl)cc1,0,0,0,0,0,0,-,-
O=c1[nH]c2c(cnn2-c2ccc(Cl)cc2)c(=O)n1-c1cccc(Cl)c1,0,0,0,0,0,0,-,-
Cn1nnnc1Sc1ncnc2scc(-c3cccc(S(C)(=O)=O)c3)c12,-,-,0,0,0,84,70,0
Cc1cc(C(C)(C)C)cc(C)c1Cn1c2[n+](c3ccc(C(F)(F)F)cc31)CCCCC2,0,0,0,0,0,72,48,50
NC(=O)c1cccc(-c2cnc(N)c(C(=O)c3cccnc3)n2)c1,-,-,0,-,-,-,-,-
Cc1ccc2c(c1)C(=O)C(=O)N2c1ccc(C(F)(F)F)cc1,-,-,0,0,0,0,-,-
O=Cc1cccc(Oc2ccc([N+](=O)[O-])cc2[N+](=O)[O-])c1,0,0,0,0,0,64.0,0,-
COc1cc(NC(C)=O)ccc1-c1cc2ccccc2oc1=O,0,0,0,0,0,0,-,-
CCOC(=O)C(C)Oc1cccc2c(=O)n(CC(=O)NCc3ccc(F)cc3)ccc12 (centres undefined),0,0,0,0,0,69,61,88
O=C(/C=C/c1ccccc1O)c1ccco1,-,-,0,0,0,0,-,-
COc1ccc(-c2sc3ccc(N4CCOCC4)cc3c2C#CC2(O)CCCCC2)cc1,-,-,0,0,0,76,0,-
Cc1cc(O)c(C(C)C)cc1NC(=O)Nc1ccc([N+](=O)[O-])cc1,-,-,0,-,-,-,-,-
O=C(CCS(=O)(=O)c1ccc(F)cc1)Nc1nc(-c2ccncc2)cs1,-,-,0,0,0,89,68,0
O=C(COc1ccc(-c2ccccc2)cc1)N1CCN(S(=O)(=O)Cc2ccccc2)CC1,0,0,0,0,0,57,59,75
COc1cc(C)cc(C(=O)C=Cc2ccccc2)c1O,-,-,0,-,-,-,-,-
O=C(CCl)N=c1sccn1Cc1ccccc1Cl,0,0,0,0,0,99.4,99.0,51.3
